For orientation: inhibition means the share of the control response that was lost under treatment. In general, CC50 refers to the concentration that lowers cell viability or growth by half. For orientation: IC50 means the concentration that gives 50% inhibition.

Series [1] deals with Human immunodeficiency virus type 1 reverse transcriptase (Human immunodeficiency virus 1) (UniProt Q72547). In words: Inhibition of polymerase activity of HIV1 recombinant reverse transcriptase expressed in Escherichia coli at 50 uM. The method, boiled down: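 Single-concentration test: compounds at 50 on recombinant HIV-1 RT (66 kDa, E. coli-expressed from pUC12N, Sephadex G-25 fraction) polymerase activity. 50 mM Tris-HCl pH 7.8, 6 mM MgCl2, 1 mM DTT, 50 mM KCl, dTTP with [3H]dTTP, poly(rA)·oligo(dT) template-primer, 1 U enzyme; 30 min at 37 °C; TCA precipitation onto filters, incorporated 3H by scintillation counting.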

Series [2] is described as follows: Cytotoxicity against african green monkey Vero cells after 72 hrs by MTT assay. The settings on record: chlorocebus sabaeus. Type of series: cell-based. The method, boiled down: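 Vero cells grown in DMEM with 5% FBS, penicillin/streptomycin, 37 °C, 5% CO2; monolayers of about 10^4 cells exposed to several compound concentrations for 72 h. MTT solution (1 mg/mL) then added to assess viability. CC50 obtained by linear regression of dose-response curves; duplicates, at least three independent experiments.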

Series [3] deals with Human immunodeficiency virus type 1 reverse transcriptase (Human immunodeficiency virus 1, UniProt Q72547). Kind of series: Inhibition of polymerase activity of HIV1 recombinant reverse transcriptase expressed in Escherichia coli. The method, boiled down: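 Recombinant HIV-1 RT (66 kDa) expressed in E. coli from plasmid pUC12N, partly purified by Sephadex G-25; compounds tested at different concentrations (0.01-50). Reaction: 50 mM Tris-HCl pH 7.8, 6 mM MgCl2, 1 mM DTT, 50 mM KCl, dTTP plus [3H]dTTP, poly(rA)·oligo(dT), 1 U enzyme; 37 °C, 30 min; stopped with ice-cold 5% TCA/pyrophosphate, filter-collected, 3H counted by scintillation.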

Each structure is given as a SMILES string.

On to `Cc1c(C(=O)OC[C@@]23OC[C@H]4OC(C)(C)O[C@H]4[C@@H]2OC(C)(C)O3)nnn1Cc1ccccc1`, for which the inhibition in series [1] turned out to be 47.9%. This compound also registered a CC50 at 72 h in series [2] of 3380 µM.

For `Cc1c(C(=O)OC[C@H]2O[C@@H]3OC(C)(C)O[C@@H]3[C@H]2OCc2ccccc2)nnn1Cc1ccccc1`, the inhibition in series [1] turned out to be 65.4%. This compound displayed a CC50 at 72 h in series [2] of 724 µM. Besides, the IC50 in series [3] is 1980 nM.

Turning to `Cc1c(C(=O)O[C@H]2[C@H](O)[C@H](O)CO[C@]2(O)CO)nnn1Cc1ccccc1`, the inhibition in series [1] was determined as 45.6%. The compound also returned a CC50 at 72 h in series [2] of 649 µM.

For `Cc1c(C(=O)O[C@H]2[C@H](O)[C@@H](CO)OC(O)[C@@H]2O)nnn1Cc1ccccc1` (some centres not stated), the inhibition in series [1] came to 35.9%. Also, in series [2], the midpoint of cytotoxicity, the CC50 at 72 h, lay at 1800 µM.

Consider `Cc1c(C(=O)O[C@@H]2[C@H]3OC(C)(C)O[C@H]3O[C@@H]2[C@H]2COC(C)(C)O2)nnn1Cc1ccccc1`, for which, in series [1], the inhibition was 64.7%. In series [2], the 50% cytotoxic concentration (CC50) at 72 h came to 208 µM. Moreover, the IC50 in series [3] is 5000 nM.

As to `Cc1c(C(=O)O[C@H]2[C@@H](O)[C@H](O)O[C@H](CO)[C@H]2O)nnn1Cc1ccccc1`, the inhibition in series [1] was found to be 14%. In series [2], this compound came in with a half-maximal cytotoxic concentration (CC50) at 72 h of 1440 µM.

`Cc1c(C(=O)O[C@H]2[C@@H]3OC(C)(C)O[C@@H]3CO[C@]23COC(C)(C)O3)nnn1Cc1ccccc1`: the inhibition in series [1] came out at 43.5%. In addition, it took 2750 µM to reach half-maximal cytotoxicity in series [2] (CC50 at 72 h).

As for `Cc1c(C(=O)OC[C@H]2O[C@H](O)[C@H](O)[C@H]2OCc2ccccc2)nnn1Cc1ccccc1`, in series [1], the inhibition is 36.2%. In addition, the CC50 at 72 h in series [2] was determined as 596 µM.

With `Cc1c(C(=O)OC[C@H]2O[C@@H]3OC(C)(C)O[C@@H]3[C@H]3OC(C)(C)O[C@H]32)nnn1Cc1ccccc1`, the inhibition in series [1] was found to be 28.8%. Further, the CC50 at 72 h in series [2] was found to be 123 µM.

As for `Cc1c(C(=O)OC[C@H]2O[C@@H](O)[C@H](O)[C@@H]2O)nnn1Cc1ccccc1`, the inhibition in series [1] worked out at 33.2%. Besides, the CC50 at 72 h in series [2] is 1170 µM.

On to `Cc1c(C(=O)O[C@H]2[C@H]3OC(C)(C)O[C@H]3O[C@@H]2[C@H]2COC(C)(C)O2)nnn1Cc1ccccc1`, for which, in series [1], the inhibition was found to be 3%. In addition, in series [2], the cytotoxic concentration (CC50) at 72 h came out at 3530 µM.

Consider `Cc1c(C(=O)OC[C@@]2(O)OC[C@@H](O)[C@@H](O)[C@@H]2O)nnn1Cc1ccccc1`, for which the inhibition in series [1] came out at 35.8%. This compound registered a CC50 at 72 h in series [2] of 800 µM.

The compound `Cc1cn([C@H]2C[C@H](N=[N+]=[N-])[C@@H](CO)O2)c(=O)[nH]c1=O` [ZIDOVUDINE] displayed a CC50 at 72 h in series [2] of 126 µM.

On to `CO[C@@H]1O[C@H](COC(=O)c2nnn(Cc3ccccc3)c2C)[C@H]2OC(C)(C)O[C@@H]12`, for which, in series [1], the inhibition amounted to 63.6%. The CC50 at 72 h in series [2] was 837 µM. Moreover, the IC50 in series [3] was found to be 2200 nM.

On to `Cc1c(C(=O)OC[C@H]2O[C@H](O)[C@H](O)[C@@H](O)[C@H]2O)nnn1Cc1ccccc1`, for which the inhibition in series [1] is 45.6%. Also, the CC50 at 72 h in series [2] is 25600 µM.

Values taken from ChEMBL document CHEMBL1152863, “Synthesis, HIV-RT inhibitory activity and SAR of 1-benzyl-1H-1,2,3-triazole derivatives of carbohydrates” (Eur J Med Chem, 2009).
